A selection: hits, their analogues and other compounds. The true share with any hit is near 1.3%.
H9c2 TAG inh – reduces triacylglycerol accumulation in H9c2 cells; Nile Red lipid (TAG) fluorescence; cells loaded with 200 µM oleic acid; inhibition, % at 12.5 µM; 230,000 tested, 0.66% active; AID 651582;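 active means pattern-corrected inhibition of lipid staining of at least 50% with the nuclear-stain viability signal not falling by more than 50%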
GSK3 alpha inh – human GSK-3 alpha kinase inhibition. P49840. ADP-Glo luminescence, 60 min. inhibition, % at 10 µM. 320,000 tested, 0.1% active;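 active means more than half of replicates show inhibition above 20%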;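 further: GST-tagged GSK-3 alpha with peptide substrate and 25 µM ATP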
Target sequence (P49840 whole entry, looked up): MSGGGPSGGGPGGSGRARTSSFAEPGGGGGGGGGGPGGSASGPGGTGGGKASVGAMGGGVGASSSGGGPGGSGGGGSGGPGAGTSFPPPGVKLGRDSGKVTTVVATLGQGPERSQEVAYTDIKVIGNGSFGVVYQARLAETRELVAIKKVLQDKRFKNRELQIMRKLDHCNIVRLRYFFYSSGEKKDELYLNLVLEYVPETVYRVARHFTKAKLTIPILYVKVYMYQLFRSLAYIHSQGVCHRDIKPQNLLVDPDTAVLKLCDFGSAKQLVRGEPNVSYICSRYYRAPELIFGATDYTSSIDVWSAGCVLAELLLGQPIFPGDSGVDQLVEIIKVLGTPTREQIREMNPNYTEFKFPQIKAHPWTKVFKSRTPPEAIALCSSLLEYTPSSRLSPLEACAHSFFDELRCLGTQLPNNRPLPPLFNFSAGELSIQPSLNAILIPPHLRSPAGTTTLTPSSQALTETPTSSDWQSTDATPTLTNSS
GSK3B inh – inhibitors of human GSK3beta kinase; P49841; GST-GSK3beta kinase, ADP-Glo luminescence, 60 min; active compounds read low; activity score (negative = inhibition), % at 10 µM; 300,000 tested, 0.038% active;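 active means more than half of replicate wells score below -50%, meaning over 50% inhibition versus plate controls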
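Test system: GST-fused GSK3beta enzyme, cell-free | Quantity: 1.6 ng GST-GSK3beta enzyme per well | Reagent: 25 µM ATP with peptide substrate | Schedule: 60 min enzyme reaction, room temperature | Signal: Luminescent ADP-Glo measurement of ADP formed | Read-out basis: Score relative to plate controls | Control set: DMSO and 20 µM GW8510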
STK33 inh – inhibitors of human STK33 kinase; Q9BYT3; purified STK33, MBP phosphorylation, ADP-Glo luminescence; inhibition, % at 10 µM; 320,000 tested, 0.073% active;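 active means inhibition at or above 25%, using the most active replicate where run in duplicate; inactive means inhibition below 25%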
LANA-H2A inh – blocks KSHV LANA binding to histone H2A/H2B. cell-free LANA-H2A/H2B peptide, fluorescence polarization. 320,000 tested, 0.6% active. Q9QR71. inhibition, % (test concentration not listed); in the data active means inhibition mostly above about 10%, no sharp cut-off; inactive means mostly below about 6.7%
Lipid droplet – hepatic lipid droplet formation modulation; AML12 mouse hepatocytes, oleate lipid droplets, BODIPY imaging; inhibition, % at 6.5 µM; 240,000 tested, 0.4% active;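 active means lipid droplet intensity inhibited by at least 50%, with more than 500 cells counted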
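System: AML12 hepatocytes (mouse). Probe or stimulus: oleic acid at 100 µM to induce lipid droplet formation. Times: overnight treatment with compound plus oleate. Detection: Image-based BODIPY and DAPI two-channel analysis. Evaluation: percent inhibition of filter-corrected integrated lipid droplet intensity per well.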
Hep lipid conf – hepatic lipid droplet formation inhibition, confirmed. AML12 mouse hepatocytes, BODIPY lipid droplet imaging; droplets induced with 100 µM oleic acid. shares compounds with Lipid droplet. AID 463183. 870 tested, 65% active. inhibition, % at 5.2 µM;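 active means inhibition of lipid droplet metric at least 50%, with more than 300 cells in each of four replicates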
AML12 tox img – AML12 hepatocyte cytotoxicity (counter-screen) | shares compounds with Lipid droplet | AML12 mouse hepatocytes, DAPI nuclear morphology cytotoxicity imaging; active compounds read high; cells fed 100 µM oleate overnight | z-score at 5 µM | 870 tested, 3% active | AID 463200; in the data active means z-score above about 6.3;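 further: compound exposure lasted overnight at 37 °C before fixation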
AML12 tox conf – confirmation of cytotoxicity in AML12 mouse hepatocytes | cytotoxicity, % at 50 µM | shares compounds with Lipid droplet | 530 tested, under 10 active | AML12 mouse hepatocyte viability, ATP luminescence; cells loaded with 100 µM oleic acid;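 active means cytotoxicity above 50% in each of four replicates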;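 further: compound exposure lasted overnight at 37 °C before the ATP read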
Hits are given with their value; n = inactive; x = no result shown.

SMILES | H9c2 TAG inh | GSK3 alpha inh | GSK3B inh | STK33 inh | LANA-H2A inh | Lipid droplet | Hep lipid conf | AML12 tox img | others
COc1ccc(C(=S)NCS(=O)(=O)c2ccc(C)cc2)cc1 | x | n | n | n | n | n | x | x
COc1cccc(NC(=O)CCC(=O)Nc2cc(OC)c(NC(=O)c3cccs3)cc2OC)c1 | x | x | n | x | x | 78.8 | 109.9 | n | AML12 tox conf=n
C/C(=N\Nc1ccc(S(=O)(=O)Nc2ccccc2)cc1[N+](=O)[O-])c1ccc(N2CCOCC2)cc1 | n | n | n | n | n | 51.3 | 72.1 | n | AML12 tox conf=n
COc1ccc(CNC(=O)/C=C/c2ccc(OCCCF)cc2)cc1OC | n | n | n | n | n | x | x | x
Oc1[nH]c2ccccc2c1N=Nc1nc(Nc2ccccc2)nc(N2CCOCC2)n1 | n | n | n | n | n | 60 | n | 20
COc1cc(OC)c(-c2oc3ccccc3c(=O)c2O)c(OC)c1 | n | x | x | x | x | x | x | x
O=C(CSCC(=O)N1CCCc2ccccc21)Nc1nc(-c2ccccc2)cs1 | n | n | n | n | n | 69 | 90 | n | AML12 tox conf=n
CC(C)(C)c1ccc(-c2nnc(SCC(=O)Nc3sc4c(c3C#N)CCCC4)o2)cc1 | x | n | n | n | n | 58 | n | n
COc1ccc(NC(=O)CCC(=O)Nc2cc(OC)c(NC(=O)c3cccs3)cc2OC)cc1 | x | n | x | n | n | 70.6 | 109.4 | n | AML12 tox conf=n
CC1=CC(C)(C)N2C(=O)C3(NCCc4c3[nH]c3ccccc43)c3cccc1c32 (centres undefined) | n | n | n | n | n | 62 | 105 | n | AML12 tox conf=n
c1ccc(Cn2c(-c3ccccc3)c[n+]3c2SCCC3)cc1 | n | n | n | n | n | n | x | x
CCN(CC)c1ccc(N=Cc2ccccc2[N+](=O)[O-])cc1 | x | n | n | n | n | n | x | x
CCOC(=O)c1[nH]c2ccc(OC)cc2c1NC(=O)CN1CCC2(CC1)OCCO2 | n | n | n | n | n | n | x | x
Cc1ccc(N2C(=O)CC(c3c[nH]c4ccccc34)C2=O)cc1 (centres undefined) | n | n | n | n | n | n | x | x
O=c1[nH]c(=O)n(C2CC(O)C(CO)O2)cc1I (centres undefined) | n | x | x | x | x | x | x | x
C=CCC(=O)N1CCC(n2nccc2NC(=O)CCOc2ccccc2)CC1 | n | n | n | n | n | 61 | n | n
Cc1ccc(NC(=O)COC(=O)c2ccc(F)cc2Cl)c(Br)c1 | n | n | n | n | n | n | x | x
O=C(Nc1ccsc1C(=O)O)c1ccccc1 | x | n | n | n | n | x | x | x
COc1ccc(Cn2c(=O)[nH]c3cc(C(=O)N4CCN(c5ccccc5F)CC4)ccc3c2=O)cc1 | x | n | x | n | n | n | x | x
CCN(CC)c1ccc(/C=C2\CCC(/C=C(\C#N)C(=O)Nc3ccccc3F)=C2N2CCOCC2)cc1 | x | x | n | x | x | 101 | 96 | n | AML12 tox conf=n
CCNC(=S)N1CCc2cc(OC)c(OC)cc2C1COc1ccc(OC)cc1 (centres undefined) | n | n | n | n | n | n | x | x
Cc1noc(C)c1COC(=O)c1cc(S(=O)(=O)N2CCOCC2)ccc1Cl | n | n | x | n | n | x | x | x
CCOc1cc2c(cc1OCC)C(c1ccccc1)N(c1ccccc1)C(=O)C2 (centres undefined) | x | n | n | n | n | 89 | 107 | n | AML12 tox conf=n
Nc1ccc2nc3c(=O)n(CCc4ccccc4)c(=O)[nH]c3nc2c1 | n | n | n | n | n | n | x | x
c1ccc2nc(N3CCN(Cc4ccc5c(c4)OCO5)CC3)cnc2c1 | n | n | n | n | n | 50 | n | n
Cc1nc2nc[nH]n2c(=O)c1CCOC(=O)c1c(F)cccc1F | n | n | n | n | n | n | x | x
COc1ccc(Br)cc1CN(C)C(=O)CNC(=O)c1ccc2ccccc2c1 | x | n | n | n | n | n | x | x
